ChEMBL document CHEMBL1125235, “Doxorubicin analogues incorporating chemically reactive substituents” (J Med Chem, 1991)

Columns and labels:
[1] = tested on: P388; experiment: Ability to inhibit growth of P388 leukemic cell line was determined in an in vitro MTT assay.; type: functional, cell-based; conditions: Mus musculus
Procedure, shortened: (§1)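 Murine leukemia cells in RPMI 1640 with 10% heat-inactivated FCS, 2-mercaptoethanol; exponentially growing at 10^6 cells/mL, exposed to varying drug concentrations (DMSO stock, final 0.5% DMSO; controls same) for 1 h at 37 °C, washed twice with ice-cold PBS, resuspended at 2 × 10^5/mL in drug-free medium, cultured 72 h. IC50 = concentration giving 50% growth inhibition versus untreated controls.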

[2] = tested on: L1210; experiment: Ability to inhibit growth of L1210 leukemic cell lines was determined in an in vitro MTT assay.; type: functional, cell-based; conditions: Mus musculus; procedure, shortened: as §1
[3] = tested on: MES-SA; experiment: Ability to inhibit growth of doxorubicin-sensitive (MES-SA) uterine sarcoma cell line was determined in an in vitro MTT assay.; type: functional, cell-based; conditions: Homo sapiens
Procedure, shortened: (§2)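 Uterine sarcoma cells in Waymouth's/McCoy's 5A with 15% FCS and insulin. MES-SA seeded at 4 × 10^3, MES-SA/DOX at 6 × 10^3 per well, attached 16–24 h, then given drug-containing medium (final DMSO 0.5%) for 72 h. MTT added for 3 h at 37 °C, formazan dissolved in DMSO, OD read at 570 nm. IC50 versus untreated controls.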

[4] = tested on: MES-SA; experiment: Ability to inhibit growth of doxorubicin-resistant (MES-SA/DOX) uterine sarcoma cell line was determined in an in vitro MTT assay.; type: functional, cell-based; conditions: Homo sapiens; procedure, shortened: as §2
[5] = tested on: KBM-3 cell line; experiment: Ability to inhibit growth of human myelogenous leukemic cell line KBM-3 was determined in an in vitro clonogenic assay.
[6] = tested on: KBM-3/DOX cell line; experiment: Ability to inhibit growth of human myelogenous leukemic cell line KBM-3 variant namely KBM-3/DOX, was determined in an in vitro clonogenic assay.

| SMILES | IC50 [1] [nM] | IC50 [2] [nM] | IC50 [3] [nM] | IC50 [4] [µM] | IC50 [5] [nM] | IC50 [6] [nM] |
| --- | --- | --- | --- | --- | --- | --- |
| COc1cccc2c1C(=O)c1c(O)c3c(c(O)c1C2=O)C[C@](O)(C(=O)CO)C[C@@H]3OC1CC(NC(=O)CCl)C(O)C(C)O1 (stereo partly specified) | 2900 | 2100 | 400 | 2.7 |  |  |
| COc1cccc2c1C(=O)c1c(O)c3c(c(O)c1C2=O)C[C@](O)(C(=O)CO)C[C@@H]3OC1CC(NC(=O)N(CCCl)N=O)C(O)C(C)O1 (stereo partly specified) | 2900 | 2900 | 800 | 7.7 | 210 | 250 |
| COc1cccc2c1C(=O)c1c(O)c3c(c(O)c1C2=O)C[C@](O)(C(=O)CO)C[C@@H]3OC1CC(NC(=O)c2ccc(S(=O)(=O)F)cc2)C(O)C(C)O1 (stereo partly specified) | 7700 | 6900 | 3800 | 6.9 |  |  |
| COc1cccc2c1C(=O)c1c(O)c3c(c(O)c1C2=O)C[C@](O)(C(=O)CO)C[C@@H]3OC1CC(NC(=O)CBr)C(O)C(C)O1 (stereo partly specified) | 1500 | 2100 | 200 | 0.8 | 140 | 160 |
| COc1cccc2c1C(=O)c1c(O)c3c(c(O)c1C2=O)C[C@@](O)(C(=O)CO)C[C@@H]3O[C@H]1C[C@H](N)[C@H](O)[C@H](C)O1 [DOXORUBICIN] | 1220 | 200 | 40 | 4.2 | 26 | 490 |
